# Assay results published in ChEMBL document CHEMBL1143978, “Novel 1,3,4-thiadiazolium-2-phenylamine chlorides derived from natural piperine as trypanocidal agents: chemical and biological studies” (Bioorg Med Chem, 2008).
# Tests used:
# Trypanosoma cruzi [1] = experiment: Antiparasitic activity against Trypanosoma cruzi Y epimastigote; format: functional, organism-based
# How it was run: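 Y-strain epimastigotes (1×10^5 cells) grown in BHI with hemin, folic acid and 5% heat-inactivated FCS at 28 °C, with or without compound. DMSO final was 0.05%, and controls contained the same DMSO. After 7 days, live parasites were counted directly in a Neubauer chamber. IC50 is the mean of triplicate experiments.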
# [2] = Cytotoxicity against mouse macrophages after 72 hrs; format: cell-based, Macrophage; conditions: read-out: LD50
# How it was run: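 Murine peritoneal macrophages seeded at 1.10⁶ cells/well in RPMI with 10% FCS and allowed to attach 24 h at 37 °C. Exposed 72 h to compounds in DMSO (final solvent at most 0.05%). Washed with PBS, trypan blue added (final 0.01%), and 200 cells counted in a Neubauer chamber for membrane permeability. IC50 is the mean of triplicate experiments.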
# Trypanosoma cruzi [3] = experiment: Antiparasitic activity against Trypanosoma cruzi Y amastigotes; format: functional, organism-based
# How it was run: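 Resident peritoneal macrophages from uninfected BALB/c mice, once adhered, infected with T. cruzi metacyclic trypomastigotes at 10:1 parasite/macrophage for 1 h at 37 °C, 5% CO2. Free parasites washed off with PBS, then 72 h with compound at […]. Methanol-fixed, Giemsa-stained. 200 cells counted in triplicate for % infected cells, amastigotes per macrophage and endocytic index.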
# Trypanosoma cruzi [4] = experiment: Antiparasitic activity against Trypanosoma cruzi Y trypomastigotes; format: functional, organism-based
Structure (SMILES),IC50 (Trypanosoma cruzi [1]),CC50 at 72 h [2],IC50 (Trypanosoma cruzi [3]),IC50 (Trypanosoma cruzi [4])
O=C(/C=C/C=C/c1ccc2c(c1)OCO2)N1CCCCC1 [PIPERINE],7.31 µM,20 µM,4.91 µM,–
O=[N+]([O-])c1cc2c(cc1CCCCc1sc(Nc3ccccc3)n[n+]1-c1ccccc1)OCO2,45.2 µM,–,–,–
O=C(Cn1ccnc1[N+](=O)[O-])NCc1ccccc1 [BENZNIDAZOLE],–,–,2.51 µM,6.61 µM
O=[N+]([O-])c1cc2c(cc1-c1sc(Nc3ccccc3)n[n+]1-c1ccccc1)OCO2,13.4 µM,6.62 µM,–,–
O=[N+]([O-])c1cc2c(cc1/C=C/c1sc(Nc3ccccc3)n[n+]1-c1ccccc1)OCO2,0.64 µM,1.08 µM,–,–
O=[N+]([O-])c1cc2c(cc1CCc1sc(Nc3ccccc3)n[n+]1-c1ccccc1)OCO2,40.8 µM,–,–,–
c1ccc(Nc2n[n+](-c3ccccc3)c(CCc3ccc4c(c3)OCO4)s2)cc1,83.4 µM,–,–,–
C(=C\c1sc(Nc2ccccc2)n[n+]1-c1ccccc1)/c1ccc2c(c1)OCO2,4.13 µM,1.95 µM,–,–
c1ccc(Nc2n[n+](-c3ccccc3)c(-c3ccc4c(c3)OCO4)s2)cc1,113 µM,–,–,–
c1ccc(Nc2n[n+](-c3ccccc3)c(CCCCc3ccc4c(c3)OCO4)s2)cc1,31.5 µM,–,–,–
C(/C=C/c1sc(Nc2ccccc2)n[n+]1-c1ccccc1)=C\c1ccc2c(c1)OCO2,10.8 µM,38.6 µM,1.35 µM,6.7 µM
